Assay results: publication PMC7214649 (Clinical and Translational Science, 2020)
Where two headings read alike, the source gives them in different places. Values belong to the compound of their own block, whether it stands above or below them.

Tests used:
[1] = cited from earlier work
[2] = format: in vivo, human
[3] = target: T1, P-gp (Homo sapiens, UniProt P08183); format: in vivo
[4] = target: T1, P-gp; settings: single dose venetoclax 100 mg, female healthy volunteers; cited from earlier work
[5] = fed conditions; cited from earlier work
[6] = system: CYP3A; test: Ritonavir-venetoclax drug interaction study, observed exposure ratios; format: in vivo, human
Procedure, shortened: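 20 female subjects, […], all drugs given orally; serial blood sampling for plasma levels of both the test compound and the CYP3A inhibitor. Validated assays had LLOQ 2.11 ng/mL (test compound) and 9.73 ng/mL (inhibitor), bias -4.7% to 7.1%, and CV 1.6% to 9.6%. Ratio is Cmax or AUC on coadministration over dosing alone; AUC96 runs 0–96 h postdose.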

[7] = format: in vivo, human; remark: listed apart in the source
[8] = Cohort 1: venetoclax 10 mg with single dose ritonavir 50 mg vs venetoclax alone, period 1 day 1 vs period 2 day 1
[9] = Cohort 2: venetoclax 10 mg with single dose ritonavir 100 mg vs venetoclax alone, period 1 day 1 vs period 2 day 1
[10] = Cohort 3: venetoclax 10 mg with ritonavir 50 mg q.d. for 11 days vs venetoclax alone, multiple-dose effect, period 1 day 1 vs period 2 day 11

T1 sequence (P08183 whole entry): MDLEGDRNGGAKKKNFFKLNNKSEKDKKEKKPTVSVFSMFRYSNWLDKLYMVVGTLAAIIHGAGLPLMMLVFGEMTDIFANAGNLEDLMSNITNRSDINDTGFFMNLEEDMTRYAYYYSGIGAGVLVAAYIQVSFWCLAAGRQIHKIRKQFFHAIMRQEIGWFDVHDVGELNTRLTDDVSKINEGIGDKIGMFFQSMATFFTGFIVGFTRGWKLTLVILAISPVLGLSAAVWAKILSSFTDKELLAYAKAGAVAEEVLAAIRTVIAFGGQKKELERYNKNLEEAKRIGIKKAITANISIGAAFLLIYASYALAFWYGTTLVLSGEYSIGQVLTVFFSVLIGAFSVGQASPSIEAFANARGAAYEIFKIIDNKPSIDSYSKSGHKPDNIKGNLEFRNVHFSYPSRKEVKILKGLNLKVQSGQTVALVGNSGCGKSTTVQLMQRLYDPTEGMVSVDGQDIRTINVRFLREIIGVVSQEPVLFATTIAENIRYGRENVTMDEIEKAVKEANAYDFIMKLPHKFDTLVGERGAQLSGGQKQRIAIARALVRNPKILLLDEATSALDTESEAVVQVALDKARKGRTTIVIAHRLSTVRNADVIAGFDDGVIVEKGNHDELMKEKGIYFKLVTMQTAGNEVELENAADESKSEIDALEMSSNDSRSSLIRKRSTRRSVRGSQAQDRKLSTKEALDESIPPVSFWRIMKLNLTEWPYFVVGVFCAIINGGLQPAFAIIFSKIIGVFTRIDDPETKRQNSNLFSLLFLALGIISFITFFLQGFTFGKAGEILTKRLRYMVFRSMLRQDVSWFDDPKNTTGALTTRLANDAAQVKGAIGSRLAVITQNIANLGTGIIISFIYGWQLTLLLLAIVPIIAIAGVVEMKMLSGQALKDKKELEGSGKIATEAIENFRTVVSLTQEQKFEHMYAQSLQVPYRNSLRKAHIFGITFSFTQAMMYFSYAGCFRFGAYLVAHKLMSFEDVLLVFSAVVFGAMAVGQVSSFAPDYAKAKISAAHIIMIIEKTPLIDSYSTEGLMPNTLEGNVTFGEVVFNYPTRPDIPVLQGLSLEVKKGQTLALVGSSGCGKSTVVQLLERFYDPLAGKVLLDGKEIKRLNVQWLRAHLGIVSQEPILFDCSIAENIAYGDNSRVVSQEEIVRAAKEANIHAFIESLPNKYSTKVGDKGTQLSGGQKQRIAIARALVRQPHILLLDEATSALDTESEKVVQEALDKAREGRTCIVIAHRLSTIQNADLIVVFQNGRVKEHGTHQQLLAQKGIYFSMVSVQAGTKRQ

- CL BSV (between subject variability) ([2]; VEN-DIG model): 12.3 %CV
- V2 BSV (between subject variability) ([2]; VEN-DIG model): 28.9 %CV
- ALAG (absorption lag time) ([2]; VEN-DIG model final estimate): 0.536 h
- Fe (fraction of administered drug excreted into the urine) ([2]; VEN-DIG model final estimate): 0.438%
- Ka (first-order absorption rate constant) ([2]; VEN-DIG model final estimate): 0.777 h⁻¹
- V2 (volume of central compartment) ([2]; VEN-DIG model final estimate): 150 L
- V3 (volume of peripheral compartment) ([2]; VEN-DIG model final estimate): 592 L
- clearance ([2]; female, human, plasma, oral): 262 mL/min
- increase of digoxin bioavailability ([3]; with venetoclax): 8%
Compound: C[C@H]1O[C@@H](O[C@H]2[C@@H](O)C[C@H](O[C@H]3[C@@H](O)C[C@H](O[C@H]4CC[C@@]5(C)[C@H](CC[C@@H]6[C@@H]5C[C@@H](O)[C@]5(C)[C@@H](C7=CC(=O)OC7)CC[C@]65O)C4)O[C@@H]3C)O[C@@H]2C)C[C@H](O)[C@@H]1O [digoxin]
- absolute bioavailability [1]: ~ 80%
- changes in digoxin half-life or renal clearance [4]: no changes
- increase in digoxin AUC [4]: 9%
- increase in digoxin Cmax [4]: 35%

- CL BSV (between subject variability) ([2]; VEN-DIG model): 22 %CV
- ALAG (absorption lag time) ([2]; VEN-DIG model final estimate): 1.72 h
- Ka (first-order absorption rate constant) ([2]; VEN-DIG model final estimate): 0.209 h⁻¹
- V2 (volume of central compartment) ([2]; VEN-DIG model final estimate): 19.1 L
- V3 (volume of peripheral compartment) ([2]; VEN-DIG model final estimate): 25.4 L
- IC50 [3]: 377 nM
- AUCinf ratio, Observed Central value [6, 8]: 6.1
- Cmax ratio, Observed Central value [6, 8]: 2.4
- AUCinf ratio, Observed Central value [6, 9]: 8.1
- Cmax ratio, Observed Central value [6, 9]: 2.3
- AUC96 ratio, Observed Central value [6, 10]: 7.9
- Cmax ratio, Observed Central value [6, 10]: 2.4
- CL BSV (between subject variability) ([7]; RTV-VEN model): 32.6 %CV
- T50 BSV (between subject variability) ([7]; RTV-VEN model): 26.1 %CV
- V2 BSV (between subject variability) ([7]; RTV-VEN model): 64 %CV
- V2 (volume of central compartment) ([7]; RTV-VEN model final estimate): 26.8 L
- V3 (volume of peripheral compartment) ([7]; RTV-VEN model final estimate): 83.5 L
- Kamax (maximum absorption rate constant) ([7]; RTV-VEN model final estimate, time-dependent absorption): 4.76 day⁻¹
- γ (shape factor) ([7]; RTV-VEN model, fixed, estimated value from venetoclax combined data): 5 (fixed ^*)
Compound: CC1(C)CCC(CN2CCN(c3ccc(C(=O)NS(=O)(=O)c4ccc(NCC5CCOCC5)c([N+](=O)[O-])c4)c(Oc4cnc5[nH]ccc5c4)c3)CC2)=C(c2ccc(Cl)cc2)C1 [venetoclax, Venetoclax]
- half-life [5]: ~ 15 hours

- CL BSV (between subject variability) ([7]; RTV-VEN model): 17.9 %CV
- V2 BSV (between subject variability) ([7]; RTV-VEN model): 54.7 %CV
- V2 (volume of central compartment) ([7]; RTV-VEN model final estimate): 30.7 L
- Ka (absorption rate constant) ([7]; RTV-VEN model final estimate, first-order absorption): 1.17 day⁻¹
Compound: CC(C)c1nc(CN(C)C(=O)N[C@H](C(=O)N[C@@H](Cc2ccccc2)C[C@H](O)[C@H](Cc2ccccc2)NC(=O)OCc2cncs2)C(C)C)cs1 [ritonavir]
